Drawing on the RNAGym collection of RNA variant scans (doi:10.1038/nmeth.2970), this text covers Kd for 167 variants.

B1: NELF-E aptamer (parent)
chain: CCCAACGACUGCCGAGCGAGAUUACGCUUGAGCGCCCCACUGAGGAUGCCCACGGGCGAUUGGGGCACGG

Variants of B1 are the subject of the series. Put plainly: HiTS-RAP. Particulars: with NELF-E (Drosophila). The method, boiled down:
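Kd came from weighted Hill fits to the first binding curve, with intensities normalised to sequencing intensity and averaged per sequence, keeping only fits whose variance was below 1,000,000. That curve was imaged on an Illumina GAIIx flowcell, where sequenced aptamer DNA templates with a T7 promoter and ter site had been transcribed in situ by T7 RNA polymerase and halted by GST-Tus (30 minutes, 37°C). Before each image, clusters equilibrated for 30 minutes at room temperature with NELF-E-mOrange at 0.064 to 1000 nM in HEPES binding buffer.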
Turning to A4C U41G, the Kd was determined as 8.98 nM.
For the variant A5C G16U, the Kd was determined as 8.04 nM.
As for A4U C50U, the Kd turned out to be 12.7 nM.
The value for A4U G20U was 6.62 nM.
The value for A4G A46U was 72.7 nM.
As to A4G A46G, the Kd is 37.6 nM.
For the variant A4U G14U, the Kd was 6.79 nM.
The value for A4U G14A was 6 nM.
The value for A4G C17U was 5.09 nM; that for A4G C17A was 4.31 nM; that for A4G C17G was 5.57 nM.
The value for A4G C66U was 5.13 nM; that for A4G C66G was 5.69 nM; that for A5C U10G was 6.68 nM.
For A4G G54A, the Kd is 14.1 nM.
In the case of A4G G54U, the Kd came to 6.61 nM.
The value for A4U G34A was 6.2 nM; that for A4G A8G was 5.83 nM; that for A4G A8U was 6.21 nM.
A4G A8C: the Kd is 6.29 nM.
For A4U G56A, the Kd came out at 10.8 nM.
A4G A67U: the Kd turned out to be 6.47 nM.
For the variant A4G A67G, the Kd is 6.54 nM.
The same measure for A4G A67C: 5.34 nM; for A4G G16U: 6.47 nM; for A4G G16A: 6.14 nM.
A4C U22G: the Kd was 6.04 nM.
As for A4U A24G, the Kd turned out to be 6.45 nM.
With A5G C13A, the Kd was found to be 5.36 nM.
The value for A5G C13U was 5.63 nM.
Take A5G C13G: the Kd came out at 5.6 nM.
Consider A4G U22C, for which the Kd came out at 4.86 nM.
With A4G U22A, the Kd was 6.17 nM.
As to A4G U22G, the Kd was found to be 5.51 nM.
A4U U23G: the Kd came out at 6.29 nM.
The value for A4G C51G was 4.36 nM; that for A4G C51A was 9.97 nM; that for A4G C51U was 7.58 nM.
The value for A4U C37U was 9.84 nM; that for A4U C37A was 13 nM.
In the case of A4U U61A, the Kd is 22.7 nM.
The same measure for A4U U61C: 74.2 nM; for A4G G14U: 6.38 nM; for A4G G14A: 5.98 nM.
A4U C12G: the Kd came out at 5.79 nM.
For A4U C12U, the Kd was 5.44 nM.
As to A5C U41G, the Kd stood at 7.61 nM.
The same measure for A4G C50A: 17.7 nM.
In the case of A4G C50G, the Kd stood at 10.4 nM.
The value for A4G C50U was 14.2 nM; that for A4U C13U was 5.19 nM.
The value for A4U C13A was 4.82 nM; that for A4U C13G was 5.84 nM; that for A4C U10G was 6.48 nM.
In the case of A5G G7A, the Kd is 6.52 nM.
In the case of A5G G7U, the Kd stood at 6.59 nM.
For A5G, the Kd came out at 5.54 nM.
As to A5C, the Kd turned out to be 6.55 nM.
As for A4U C25U, the Kd was determined as 4.95 nM.
The value for A4U C25G was 5.99 nM; that for A4U G64A was 10.1 nM.
With A4U C51U, the Kd is 7.05 nM.
For A4U G55A, the Kd was found to be 8.55 nM.
The same measure for A4G C9U: 5.95 nM; for A4G C9G: 5.74 nM; for A4G C9A: 6.66 nM.
Take A4U A15U: the Kd is 6.22 nM.
With A4U A15G, the Kd amounted to 5.02 nM.
Take A4U U22C: the Kd turned out to be 5.97 nM.
The value for A4U U22G was 5.86 nM; that for A4C U29G was 7.86 nM; that for A4G G44U was 7.66 nM.
The same measure for A4G G44A: 54.3 nM; for A4U A43G: 40 nM; for A5C U23G: 7.92 nM.
The same measure for A4G G32U: 5.95 nM; for A4G G32A: 5.33 nM.
Regarding A4G A39G, the Kd was 10.6 nM.
With A4G A39C, the Kd was 30.7 nM.
The same measure for A4G A39U: 25.9 nM.
In the case of A5G A21G, the Kd turned out to be 5.66 nM.
The value for A5G A21U was 6.3 nM.
For A5G A43U, the Kd turned out to be 33.6 nM.
Consider A5G A43G, for which the Kd is 25.6 nM.
The same measure for A5G C6A: 6.25 nM; for A5G C6G: 5.46 nM; for A5G C6U: 5.92 nM.
Regarding A5G C25G, the Kd is 6.52 nM.
Turning to A4C G7U, the Kd turned out to be 6.88 nM.
The value for A4G A19G was 5.64 nM.
The same measure for A4G A19U: 6.08 nM; for A4G A19C: 4.21 nM; for A4G G30U: 5.76 nM.
On to A4G G30A, for which the Kd was 4.89 nM.
The same measure for A4G G11U: 6.46 nM; for A4G G11A: 6.4 nM; for A4G G62A: 20.8 nM.
In the case of A4G G62U, the Kd was determined as 8.86 nM.
As to A5G C51U, the Kd is 7.39 nM.
The value for A4G G65A was 5.5 nM.
Consider A4G G65U, for which the Kd is 6.71 nM.
On to A4G G65C, for which the Kd amounted to 16.2 nM.
The value for A5G A67G was 6.71 nM; that for A5G A67U was 7.84 nM.
With A5C C9G, the Kd is 7.82 nM.
The value for A4U G62A was 13.5 nM.
The same measure for A4G C35A: 9.55 nM.
The same measure for A4G C35U: 13.5 nM; for A4U G11U: 6.41 nM; for A4U G11A: 4.95 nM.
On to A4U A52U, for which the Kd is 20.1 nM.
The same measure for A4U A52G: 4.05 nM; for A4U C53U: 3.61 nM.
The value for A4G G20U was 7.1 nM.
On to A4G G20A, for which the Kd stood at 5.15 nM.
A5G C33U: the Kd is 6.71 nM.
The same measure for A5C A8U: 8.29 nM; for A5C A8G: 6.78 nM.
A5C A8C: the Kd was 8.75 nM.
The same measure for A4U G32A: 5.67 nM; for A4U A67G: 5.89 nM.
Take A4C A5G: the Kd worked out at 6.09 nM.
The value for A4U A5U was 4.82 nM.
With A4U A5G, the Kd amounted to 5.88 nM.
For the variant A5G C12G, the Kd was found to be 6.02 nM.
The same measure for A5G C12U: 6.51 nM; for A5G C12A: 5.04 nM; for A5G C36U: 6.13 nM.
A4G G64U: the Kd was found to be 7.6 nM.
In the case of A4G G64C, the Kd turned out to be 7.19 nM.
Take A4G G64A: the Kd amounted to 8.61 nM.
The value for A5G C40U was 60.2 nM; that for A5G A39C was 22.3 nM; that for A5G A39G was 13.2 nM.
The value for A5G A39U was 34.5 nM; that for A5C U22G was 6.87 nM.
In the case of A4G C36A, the Kd was 7.98 nM.
The same measure for A4G C36G: 10.4 nM; for A4G C36U: 7.32 nM; for A4G C12U: 5.25 nM.
For A4G C12A, the Kd came to 5.36 nM.
For the variant A4G C12G, the Kd was 5.9 nM.
With A4U C57U, the Kd worked out at 5.44 nM.
Consider A4U G18A, for which the dissociation constant (Kd) was found to be 4.13 nM.
Turning to A4G U28A, the Kd turned out to be 4.59 nM.
The value for A4G U28G was 6.58 nM; that for A4G U28C was 9.05 nM; that for A5G A31G was 7.69 nM.
The value for A5G A31U was 5.74 nM.
A4G G63A: the Kd was 15.1 nM.
The value for A4G G63U was 11.1 nM.
The value for A4G G63C was 28.6 nM; that for C2G was 5.3 nM.
The same measure for C2U: 5.27 nM; for C2A: 5.18 nM; for A4G C40U: 64.8 nM.
On to A4G C40G, for which the Kd amounted to 6.29 nM.
Take A4G U41C: the Kd stood at 73 nM.
On to A4G U41G, for which the Kd came out at 5.56 nM.
The value for A4G U41A was 73.6 nM; that for A5G C9U was 6.36 nM.
A5G C9G: the Kd came to 5.97 nM.
As to A4U C17U, the Kd was 5.01 nM.
Turning to A4U C17G, the Kd amounted to 5.58 nM.
The same measure for A5G C17G: 5.22 nM; for A5G C17U: 6.29 nM; for A4U G7U: 6.61 nM.
